# Screening data deposited in PubChem by several laboratories.
# Rows were chosen to be rich in hits. Some 1.3% of all compounds tested hit in one or more screens of this group.
# proCasp3 act: activators of human procaspase-3 D3A mutant, primary screen, biochemical, absorbance, PC-3 D3A mutant, single concentration; recombinant procaspase-3 D3A, Ac-DEVD-pNA absorbance 405 nm; activation, % at 8.5 µM; 330,000 tested, 0.11% active; AID 463141, 2010;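 active = activation above the mean of all tested compounds plus 3 SD, cut at about 21% in these data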;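 note: 0% = DMSO alone and 100% = DMSO wells spiked with extra 5 µM PC-3 D3A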
# Target sequence (P42574 whole entry D9A/D28A/D175A): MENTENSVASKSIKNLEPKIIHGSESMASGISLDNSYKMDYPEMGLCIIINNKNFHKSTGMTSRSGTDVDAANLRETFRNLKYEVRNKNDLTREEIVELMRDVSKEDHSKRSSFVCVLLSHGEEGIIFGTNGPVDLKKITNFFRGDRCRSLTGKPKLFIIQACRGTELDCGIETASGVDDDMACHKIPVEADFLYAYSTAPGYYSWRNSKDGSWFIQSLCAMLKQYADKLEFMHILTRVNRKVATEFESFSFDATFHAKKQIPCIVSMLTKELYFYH
#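 Assay system – Procaspase-3 D3A mutant · Benchmarks – DMSO low control, extra-enzyme high control · Technique – 405 nm absorbance of p-nitroaniline, reads at 0 and 120 min · Doses – 8.5 µM nominal · Measure – % activation between DMSO and enzyme-spiked controls · Also added – Ac-DEVD-pNA chromogenic peptide substrate · Schedule – 1 h compound preincubation, 2 h substrate hydrolysis at 25 °C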
# GRK2 aptamer HTS: compounds blocking aptamer binding on GRK2 – biochemical, human GRK2, bead flow cytometry, HTS, primary screen; FAM-aptamer displacement from GRK2; Beta-adrenergic receptor kinase 1 (Homo sapiens), P25098; 330,000 tested, 0.59% active; inhibition of aptamer binding, % at 10 µM;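 active = inhibition of aptamer binding above 40%, roughly 3 SD of noise, on plates passing a quality check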;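 note: median bead fluorescence of bound FAM aptamer so fluorescent compounds give negative values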
# procasp7 counter: procaspase-7 activators, primary screen, counter-screen for procaspase-3 activator project, biochemical, absorbance, HTS, human; AID 463210, 2010; recombinant procaspase-7, Ac-DEVD-pNA absorbance 405 nm; D23A/D198A/D206A triple mutant, cannot self-cleave; scale: DMSO 0, 5 µM enzyme 100; activation, % at 8.5 µM; Caspase-7 (Homo sapiens), P55210; 330,000 tested, 0.093% active;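 active = percent activation above the screen-wide mean plus 3 SD, cut at about 25% in these data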
#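 Assay system: Uncleavable procaspase-7 mutant enzyme / Input: 2 µM procaspase-7 mutant as dispensed / Dosing: single nominal 8.5 µM compound dose, 0.8% DMSO final / Timing: 1 h enzyme–compound preincubation and 2 h substrate reaction, both 25 °C / Detection: p-Nitroaniline absorbance at 405 nm, read at 0 and 120 min / Replication: singlicate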
# VLA-4 inh: inhibition in human VLA-4 binding assay, primary screen, VLA-4 allosteric modulator project, MLPCN library, flow cytometry, VLA-4 expressing cells; Integrin alpha-4 (Homo sapiens), P13612; ligand binding flow cytometry; inhibition, % (about 7 µM as worked out from the volumes in the protocol); 330,000 tested, 0.2% active; AID 2557, 2010; in the data active = inhibition above about 50%
# Lipid droplet: inhibitors of hepatocyte lipid droplet formation, primary screen, imaging, high-throughput imaging, BODIPY stain; AML12 mouse hepatocytes, oleate lipid droplets; 240,000 tested, 0.4% active; inhibition, % at 6.5 µM; AID 1656, 2009;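 active = lipid droplet intensity inhibited by at least 50%, with more than 500 cells counted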
#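 Test system: AML12 mouse liver cells; schedule: overnight exposure; technique: high-content imaging of BODIPY-stained droplets and DAPI nuclei; read-out: % inhibition of corrected integrated BODIPY droplet signal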
# GASC-1 inh: inhibitors of GASC-1 histone demethylase, primary screen, biochemical, fluorescence, DELFIA europium; Lysine-specific demethylase 4C (Homo sapiens), Q9H3R0; GST-JMJD2C(1-420) H3K9me3 demethylation; inhibition, % at 2.35 µM; 330,000 tested, 0.069% active;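 active = more than half of a compound's replicate wells show inhibition beyond 50%, single wells judged on their own value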;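 note: signal counts dimethyl H3K9 product captured on neutravidin plate; 0% = median of DMSO wells and 100% = 0.3 times that DMSO median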
# GRK2 CP1: GRK2 aptamer-displacing inhibitors, retest, confirmation, biochemical, cherry pick 1, bead flow cytometry; AID 504451, 2011; shares compounds with GRK2 aptamer HTS; bead-bound GRK2, FAM-aptamer displacement; 2,000 tested, 4% active; aptamer displacement, % at 10 µM;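 active = aptamer displacement above 40%, near three times the noise of non-fluorescent compounds, on plates passing quality checks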;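 note: negative values mostly reflect intrinsic compound fluorescence rather than true enhancement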
# Aptamer quench SP: quenches fluorescent RNA aptamer, GRK2 hit artifact; fluorescence response (% of DMSO), % at 10 µM; 2,000 tested, under 10 active; shares compounds with GRK2 aptamer HTS; Carboxyfluorescein RNA aptamer on beads, flow cytometry quenching; hits give low values;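 active = compounds that quench the bead-bound fluorescent RNA probe, cutting fluorescence to under half of the solvent control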;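 note: counterscreen run without GRK2 so only probe quenching by compound is measured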
# The depositor's hits bear a star; · = no result given.
SMILES,proCasp3 act,GRK2 aptamer HTS,procasp7 counter,VLA-4 inh,Lipid droplet,GASC-1 inh,GRK2 CP1,Aptamer quench SP
COc1cccc(N2CC(C(=O)Nc3ccc(C(=O)OC(C)C)cc3)CC2=O)c1 (stereo unspecified),3.4,73.0*,3.9,-4.8,3.0,-3.1,0.9,101.2
Cc1ccc(CN2CCN(Cc3cn[nH]c3C3CCCCC3)CC2CCO)cc1 (stereo unspecified),3.0,0.0,-10.6,2.3,1.6,6.1,·,·
O=C(OCc1nnc(-c2ccc([N+](=O)[O-])cc2)o1)C1CCN(C(=O)c2ccc(F)cc2)CC1,-3.0,0.0,-0.8,9.6,·,4.8,·,·
Cc1ccccc1NC(=O)Nc1ccccn1,4.5,0.0,0.2,30.0,3.0,-34.4,·,·
COc1cc(OC)c(N(C)S(=O)(=O)c2cccc(C(=O)Nc3nnc(C4CC4)s3)c2)cc1Cl,-1.3,0.0,5.3,-18.0,-8.9,-1.1,·,·
COc1ccccc1CNC(=O)CS(=O)(=O)c1ccccc1,2.2,0.0,9.5,-0.3,3.7,2.7,·,·
CCCCN(C(=O)c1cccc(-n2cccc2)c1)c1c(N)n(Cc2ccccc2)c(=O)[nH]c1=O,4.3,46.0*,-7.0,7.5,·,-13.5,9.8,97.1
COc1c(O)cc(O)c2c(=O)cc(-c3ccccc3)oc12,5.4,0.0,0.4,18.4,·,·,·,·
COc1ccc([C@H]2CC(=O)C=C(c3ccccc3Oc3ccccc3)C2)cc1,-4.5,60.0*,-2.6,-1.1,·,7.0,-2.0,95.4
O=C(CSc1nn(-c2ccccc2)c(=S)s1)Nn1cnnc1,-6.3,13.0,15.9,0.5,·,-18.9,·,·
CCOC(=O)/C(C#N)=C/c1c(Oc2cccc(C)c2)nc2c(C)cccn2c1=O,5.9,2.0,5.6,17.0,-1.4,-22.5,·,·
O=C(Cc1ccccc1)NS(=O)(=O)c1ccc(N=NN2CCOCC2)cc1,-9.1,26.0,-7.9,-8.6,-0.7,-22.9,-2.9,99.1
Cc1ccc(S(=O)(=O)Nc2nnc(CC(C)(C)C)s2)cc1,2.1,1.0,15.5,-6.2,-0.6,11.8,·,·
CCC(C)N(C(=O)Cn1nnc(-c2ccc(F)cc2)n1)C1CCS(=O)(=O)C1 (stereo unspecified),4.2,1.0,-13.1,8.7,-2.4,6.1,·,·
COc1cccc(CN2CCSCC2)c1OC,5.8,0.0,5.4,3.7,-2.0,0.2,·,·
CCOc1cc(C(=O)Nc2ncn[nH]2)cc(OCC)c1OCC,1.9,0.0,2.4,-4.0,-26.9,9.8,·,·
